MrgX1 allo act: allosterically activates human MrgX1 receptor signaling. MrgX1-HEK293, Fluo-4 calcium flux, FDSS; hits give high values. 0.63% of 310,000 active. Q96LB2. B-score at 10 µM;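 active = plate-corrected calcium response at least 3 library SD above typical, normal starting fluorescence, not activating the receptor alone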;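 also: compound read alongside a low EC10 to EC30 dose of BAM8-22 agonist; peak minus trough fluorescence over baseline measured at the second addition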
Target sequence (Q96LB2 whole entry, looked up): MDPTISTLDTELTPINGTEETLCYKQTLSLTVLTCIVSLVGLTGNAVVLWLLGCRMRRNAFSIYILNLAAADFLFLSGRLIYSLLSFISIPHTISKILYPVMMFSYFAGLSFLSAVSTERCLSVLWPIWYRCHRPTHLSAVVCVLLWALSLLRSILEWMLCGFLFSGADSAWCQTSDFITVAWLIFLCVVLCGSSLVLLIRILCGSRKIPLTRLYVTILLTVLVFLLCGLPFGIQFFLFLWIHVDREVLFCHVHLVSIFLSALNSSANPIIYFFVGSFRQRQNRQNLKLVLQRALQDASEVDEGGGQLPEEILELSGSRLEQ
RGS4 inh: inhibitors of human RGS4. HEK293 M3R/RGS4 inducible, Fluo-4 calcium flux; hits give high values; triggered by carbachol at its EC20. P49798. AID 463165. B-score at 10 µM. 0.45% of 310,000 active;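 active = B-score, a plate-corrected calcium signal, over three deviations above library mean, with baseline fluorescence within five deviations of library mean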;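 also: RGS4 expression induced by doxycycline in cells with stable M3 receptor; B-score is computed from the integrated fluorescence ratio over baseline after carbachol; higher B-score means a larger calcium signal and so more RGS4 inhibition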
Target sequence (P49798 whole entry, looked up): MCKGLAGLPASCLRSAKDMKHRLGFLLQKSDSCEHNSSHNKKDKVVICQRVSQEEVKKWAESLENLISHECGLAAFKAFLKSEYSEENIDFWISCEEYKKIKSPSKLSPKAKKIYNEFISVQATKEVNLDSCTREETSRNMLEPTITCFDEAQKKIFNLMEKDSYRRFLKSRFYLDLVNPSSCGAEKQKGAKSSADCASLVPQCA
MrgX1 ag: human MrgX1 receptor agonism, primary screen | B-score at 10 µM | Q96LB2 | MrgX1-HEK293 cells, Fluo-4 calcium fluorescence, agonist mode; hits give high values | 0.44% of 310,000 active;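 active = calcium response B-score plate-corrected fluorescence ratio at least 3 library SD, with starting fluorescence B-score inside 5 SD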
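Material – MrgX1-expressing HEK293 cells · Input – 15,000 cells seeded per well · Dosing – compound as first of three additions · Times – overnight seeding, then 1 h dark dye loading · Measured by – kinetic Fluo-4 NW fluorescence of intracellular calcium · Read-out – B-scored fluorescence response ratio · Benchmarks – positive and negative control wells on each plate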
RGS4 pot: potentiators or activators of RGS4; HEK293 M3R/inducible RGS4, carbachol calcium flux Fluo4; hits give low values; AID 463111; 0.92% of 310,000 active; B-score at 10 µM;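 active = B-score of the integrated calcium signal more than 4 SD below the library mean, with starting fluorescence not abnormally high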;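 also: negative B-score means reduced calcium response which marks RGS4 activation or potentiation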
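Detection: kinetic calcium fluorescence imaging with Fluo4-AM dye, 2 µM / Material: HEK293 cells with stable M3R and inducible RGS4 / Schedule: recording 10 s baseline at 1 Hz, 100 s post-agonist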
MrgX1 antagonist: blocks BAM8-22 activation of human MrgX1 receptor. 1.3% of 310,000 active. MRGX1-HEK293 calcium flux, Fluo-4, BAM8-22 antagonism; hits give low values. B-score at 10 µM;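 active = calcium-response B-score plate-corrected more than 3 library SD below zero, starting fluorescence within 5 deviations, no agonist response on first addition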;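 also: peak minus trough fluorescence over baseline after final BAM8-22 challenge near maximal dose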
Of the large screens only hits and unclear results are named; the others gave an inactive call. A selection: hits, their analogues and other compounds. The true share with any hit is near 3.5%.

Cc1cccc(C(=O)NC(=S)N2CCN(C(=S)NC(=O)c3cccc(C)c3)CC2)c1	none
COc1ccc(N2CCN(S(=O)(=O)c3c(C)[nH]c(C)c3C(=O)N3CCCC3)CC2)cc1	none
CCN(CCN(C)C)C(=O)c1ccc2c(c1NCCO)C(=O)c1ccccc1C2=O	none
CCOc1cc(N2CCOCC2)c(OCC)cc1NS(=O)(=O)c1cc(NC(C)=O)ccc1OC	none
O=C(CSc1nnc(CNC(=O)c2ccc(F)cc2)o1)Nc1ccc2c(c1)OCCO2	none
COc1ccccc1N(C(=O)c1snc(C(N)=O)c1N)C(C(=O)NC1CCCCC1)c1cccc(OC)c1OC (configuration not stated)	none
CCC(C)(C)C1CCc2[nH]nc(C(=O)NCCNC(=O)OC(C)(C)C)c2C1 (configuration not stated)	none (no result: RGS4 inh, RGS4 pot)
Cc1c(C=O)c2ccccn2c1C(=O)c1ccc(F)cc1	none
CCS(=O)(=O)N1CCC(C(=O)Oc2ccc(C)c(C)c2)CC1	none
CCN(CCn1cccn1)C(=O)CC1C(=O)NCCN1CCc1ccccc1 (configuration not stated)	none
Cc1ccc(C)c(N2C(=N)S/C(=C\c3ccc(-c4ccccc4C(=O)O)o3)C2=O)c1	MrgX1 allo act 12
N#C/C(=C\c1ccccc1)C(=O)N(c1ccccn1)C1CCCCC1	MrgX1 ag 32.6
CC1(C)CCCN(C(=O)N2c3ccccc3Sc3ccccc32)C1	RGS4 pot -9.2
Cc1nn(-c2ccccc2)nc1CNC(=O)c1ncoc1-c1ccccc1	RGS4 pot -7.4
CCS(=O)(=O)N1CCC2(CC1)OCCN2S(=O)(=O)c1ccc(C)cc1	none
Cc1ccc(C)c(NC(=S)N(CCN(C)C)C(C)c2ccccn2)c1 (configuration not stated)	none
CCNc1ccc(Br)cc(C(=O)/C=C/c2ccc(Cl)cc2Cl)c1=O	MrgX1 antagonist -6.1
CC1CCCN(C(=O)Cc2cn(Cc3cccc(Cl)c3)c3ccccc23)C1 (configuration not stated)	RGS4 pot -7.44
COc1ccc(NC(=O)c2ccc(NC(=O)c3cccs3)cc2)cc1	none
Cc1sc2nc(CSC(C)C(=O)N(C)CC(=O)Nc3ccccc3C(F)(F)F)[nH]c(=O)c2c1C (configuration not stated)	RGS4 pot -7.12
O=C1NN(c2ccc(Cl)c(Cl)c2)C(=O)/C1=C/c1cccc(OC(=O)c2cccs2)c1	RGS4 inh 25.4
Cc1ccc(C)c(S(=O)(=O)c2c(C)cc(C)[nH]c2=O)c1	none
Cc1cccc(C)c1OCc1cc(C(=O)N(Cc2c(C)nn(C)c2C)C2CC2)no1	none
C[C@]12CC(O)C3C(CCC4=CC(=O)CC[C@@]43C)C1CCC2c1csc(-c2ccccc2)n1 (some centres not stated)	RGS4 pot -9.61
CCCOP(=O)(c1ccc(N(C)C)cc1)C(Nc1ccccc1)c1ccc(N(C)C)cc1 (configuration not stated)	none
O=c1[nH]c(CN2CCN(c3ccc(O)cc3)CC2)nc2scc(-c3ccc(Cl)cc3)c12	none
CCCCCCN1C=CC=C/C1=C/C=C(C#N)C#N	MrgX1 antagonist -8.1
COC(=O)C1=C(C)NC(C)=C(C(=O)OC)C1c1ccc(C)o1	none
CN(C)c1ccc(/C=C(/C#N)C(=O)NCc2ccccc2)o1	MrgX1 antagonist -4.9
Cc1cccc(NC(=O)C2CCN(S(=O)(=O)c3c(C)nn(C)c3C)CC2)n1	none
CC12CCC(C/C1=N\OC(=O)c1c(F)cccc1F)C2(C)C (configuration not stated)	MrgX1 ag 53.8
COn1c2c(c3c4nonc4ccc31)CCCC2	none
CC(=O)/C(N=Nc1cc2c(c([N+](=O)[O-])c1C)C(C)(C)CC2(C)C)=C(\C)O	MrgX1 allo act 9.4
CCCNC(=O)Cn1c(=O)/c(=C\c2ccc(-c3cccc([N+](=O)[O-])c3)o2)s/c1=C\C(=O)C(C)(C)C	MrgX1 antagonist -6.84
CCCCn1c(=O)nc2n(-c3ccccc3C)c3ccccc3cc-2c1=O	RGS4 pot -7.62
C=CCOc1ccccc1CNCCc1ccc(S(N)(=O)=O)cc1	none
C/C(=N\O)C(C)(C)Nc1ccc(Br)cc1	MrgX1 ag 26.5
CCc1ccc(CNc2ccc3c(c2)ncn3C(C)(C)C)cc1	none
COc1ccc(CN2CCN(CC=C(C)C)C(CCO)C2)cc1Cn1cccn1 (configuration not stated)	MrgX1 ag 28.2
Cc1cc(C(=O)NNc2ccccc2F)no1	RGS4 pot -7.7
CCn1c(=O)c2cc(C(=O)N(C)c3ccc(OC)cc3OC)sc2c2ccccc21	none
CCc1ccc(NSc2ccccc2[N+](=O)[O-])cc1	MrgX1 allo act 6.6, RGS4 pot -8.2
Cc1ccc([N+](=O)[O-])cc1S(=O)(=O)Nc1ccc(OCC(=O)N2CCOCC2)cc1	none
Cc1c(C(=O)NCCCN2CCOCC2)sc2nc(-c3ccccc3)cn12	MrgX1 antagonist -7.3
Cc1nc(N2CCN(c3ccccn3)CC2)c2c(C)c(C(=O)Nc3ccc(F)cc3Cl)sc2n1	RGS4 pot -7.4
COc1ccc(C2(c3ccc(OC)cc3)NC(=O)N(CC(=O)Nc3ccc(C(=O)N(C)C)cc3)C2=O)cc1	MrgX1 antagonist -6.4
OC(c1cccs1)(c1cccs1)C1C[N+]2(CF)CCC1CC2 (configuration not stated)	RGS4 pot -8.38
COC(=O)[C@H](Cc1ccccc1)NC(=O)NCCc1ccccc1F	none
CCC1=NN(C(=O)c2ccccc2O)C(O)(c2ccccc2)C1 (configuration not stated)	none
CCCN1C=CC(=C/C=C(\C#N)C(=O)OCC)C=C1	none
Cc1onc(C(=O)NN)c1C(=O)Nc1ncc(C(F)(F)F)cc1Cl	none
COc1cc(/C=C2\SC(=S)N(NC(=O)c3ccccc3O)C2=O)ccc1O	MrgX1 ag 40
COc1ccc(C(=O)C2CCCN(Cc3c(O)cccc3OC)C2)cc1OC (configuration not stated)	none
CCCN(C(=O)CSCc1ccccc1C)c1c(N)n(Cc2ccccc2)c(=O)[nH]c1=O	MrgX1 antagonist -7.19
COc1cc(/C=C2\C(=N)N3N=CSC3=NC2=O)ccc1OS(=O)(=O)c1ccccc1[N+](=O)[O-]	MrgX1 ag 39
CCNc1nc(NCC)nc(SCCOC(=O)c2ccccc2)n1	MrgX1 ag 42.4
COc1ccc(N2CCN(S(=O)(=O)c3ccc4c(c3)OCCO4)CC2)cc1	none
O=C(C1=COCCO1)N1CCN(S(=O)(=O)c2cccc(Cl)c2Cl)CC1	MrgX1 antagonist -5.65
O=C(c1cccs1)N1CCN(c2cc(Cl)ccc2Cl)CC1	none
S=C(NCCC(c1ccccc1)c1ccccc1)Nc1cccc(Cl)c1	RGS4 pot -7.63
NC(=O)NC(=O)C(Nc1ccc(N2CCCCC2)cc1)c1ccccc1 (configuration not stated)	RGS4 pot -9.05
CCOC(=O)[C@@H]1[C@H]2COc3ccc(Br)cc3[C@@H]2N2C(=O)N(c3ccc(Br)cc3)C(=O)[C@]12C	none
Cc1cc2c(=O)n(C)c(SCC(=O)Nc3cccc(F)c3)nc2s1	none

Compound activity: PubChem, Johns Hopkins Ion Channel Center
